# Hits are enriched below; roughly 2.3% of the tested compounds scored in any of these assays.
# CAL PDZ FP-1 – CAL PDZ peptide-binding inhibitors, primary screen, biochemical, fluorescence polarization, Cer-tagged CAL PDZ, HTS; Golgi-associated PDZ and coiled-coil motif-containing protein (Homo sapiens), Q9HD26; purified CAL PDZ, TMR-peptide fluorescence polarization, 1 h; inhibition, % at 20 µM; 0.02% of 330,000 active; AID 504414, 2011;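 active = highest replicate inhibition of at least 40%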;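 note: plate controls were DMSO neutral control wells for no effect and unlabeled competitor peptide control wells for full effect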
#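 System: tagged CAL PDZ domain. Schedule: 1 h room-temperature incubation prior to read. Signal: fluorescence polarization (mP). Measure: percent inhibition from loss of millipolarization.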
# SR-BI DiI-HDL act – activators of SR-BI mediated DiI-HDL uptake, primary screen, ldlA[mSR-BI] CHO cells, DiI fluorescence; 3 h; 100 = double the neutral-control signal; activation, % at 12.5 µM; 0.096% of 320,000 active;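 active = mean replicate activation of at least 60% and every replicate at or above 60%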;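 note: 0% = median plate neutral-control signal and 100% = twice that signal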
#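 Material – SR-BI-overexpressing, LDLR-lacking CHO cells · Medium – BSA-supplemented, HEPES-buffered Ham's F12, pH 7.4 · Doses – single concentration · Times – compound with DiI-HDL co-incubation, 3 h at 37 °C · Measured by – bottom-read fluorescence, 550/595 nm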
# CAL PDZ FP-2 – untagged CAL PDZ binding inhibitors, primary screen, biochemical, fluorescence polarization, HTS; purified CAL PDZ, TMR-peptide fluorescence polarization, 1 h; 0.92% of 300,000 active; inhibition, % at 24.9 µM;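 active = mean inhibition of at least 30% with at least half of replicates also reaching 30%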;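 note: 0% = DMSO neutral control and 100% = excess unlabeled competitor peptide PRC23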
# ATG4B inh – ATG4B protease inhibitors, primary screen, biochemical, fluorescence, uHTS | Cysteine protease ATG4B (Homo sapiens), Q9Y4P1 | ATG4B cleavage of LC3-PLA2, NBD-HPC fluorescence, 1 h | inhibition, % at 8.33 µM | 0.51% of 340,000 active | AID 504462, 2011; in the data active = inhibition above about 40%
# Target sequence (Q9Y4P1 whole entry, looked up): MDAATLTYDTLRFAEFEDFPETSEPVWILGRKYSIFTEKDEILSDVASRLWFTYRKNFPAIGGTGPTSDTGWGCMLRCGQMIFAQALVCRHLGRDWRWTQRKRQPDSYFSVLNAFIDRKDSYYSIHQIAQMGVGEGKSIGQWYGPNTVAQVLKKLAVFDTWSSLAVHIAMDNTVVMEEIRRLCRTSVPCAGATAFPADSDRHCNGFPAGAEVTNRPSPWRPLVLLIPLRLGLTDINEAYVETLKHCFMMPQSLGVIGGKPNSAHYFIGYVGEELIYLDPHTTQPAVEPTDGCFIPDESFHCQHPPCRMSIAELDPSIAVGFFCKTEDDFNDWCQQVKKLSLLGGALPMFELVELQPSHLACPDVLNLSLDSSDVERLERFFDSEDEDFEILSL
# SR-BI HDL uptake – inhibitors of SR-BI mediated HDL lipid uptake, primary screen, ldlA[mSR-BI] cells, fluorescence, single point | ldlA[mSR-BI] CHO cells, DiI-HDL uptake fluorescence, 3 h | 0.96% of 320,000 active | AID 488896, 2010 | inhibition, % at 12.5 µM;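 active = mean replicate inhibition of at least 70% and a set share of replicates each scoring 70 or more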;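 note: 0% = median of neutral control wells and 100% = median of positive control wells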
# * hit, by the source's call; . = no result shown.
SMILES,CAL PDZ FP-1,SR-BI DiI-HDL act,CAL PDZ FP-2,ATG4B inh,SR-BI HDL uptake
Cc1ccc(NC(=O)CCc2c(C)nn(-c3ccc(N4CCCCC4)nn3)c2C)cc1,-2.2,-44.1,-1.6,-1.3,44.1
Cc1c(CCC(=O)O)c(=O)oc2c(C)c(OCc3cc4c(cc3Cl)OCO4)ccc12,-3.6,-3.0,94.8*,-4.0,3.0
COc1ccc(NC(=O)c2cc(Cl)ccc2NC(=O)c2ccco2)c(OC)c1,-0.1,-73.8,-4.2,-5.4,73.8*
COc1ccc(NS(=O)(=O)c2cccc(C(=O)N/N=C/c3cn(-c4ccccc4)nc3-c3ccc(OC)cc3)c2)cc1,0.8,.,-6.0,3.3,.
CN1C(=O)C2(NCCc3c2[nH]c2ccccc32)c2ccccc21 (stereo not given),0.6,-7.0,-1.0,-1.5,7.0
COC(=O)[C@H](CCSC)NC(=O)Cn1cc(C)c(=O)[nH]c1=O,1.0,-2.3,-0.3,.,2.3
Cc1noc(C)c1NC(=O)N(C)C[C@@H]1Oc2ccc(NC(=O)Cc3cn(C)c4ccccc34)cc2CC(=O)N([C@H](C)CO)C[C@@H]1C,-1.2,5.0,-1.2,-10.9,-5.0
COc1ccccc1-c1cc(C(=O)Nc2sc3c(c2C#N)CCC(C)C3)c2ccccc2n1 (stereo not given),0.2,-86.2,-2.7,1.8,86.2*
CC1CCc2c(sc3ncnc(NCc4cccnc4)c23)C1 (stereo not given),-3.5,-22.5,-0.4,-12.8,22.5
COC(=O)[C@H](CO)N1C(=O)[C@@H]2[C@H](C1=O)C1C=C[C@H]2C1,0.6,12.4,-3.7,0.4,-12.4
COc1ccc(NC(=O)COC(=O)CO/N=C(\C)c2ccc3c(c2)OCO3)cc1S(N)(=O)=O,-0.5,3.5,.,-9.8,-3.5
Cc1cccc(Nc2ccncc2S(N)(=O)=O)c1,.,.,.,-7.1,.
CCOC(=O)C1=C(C)NC(C)=C(C(=O)OC)C1c1ccco1 (stereo not given),-0.7,22.6,36.5*,-5.4,-22.6
COc1ccc(CNC(=O)CCN2C(=S)NC(C)(C)CC2C)cc1 (stereo not given),-1.8,3.7,64.9*,4.6,-3.7
Cc1ccccc1CNS(=O)(=O)c1c(C(=O)N2CCCC2)c(C)n(C)c1C,-3.5,12.3,-4.2,-7.8,-12.3
CC(C)(C)c1ccc(OCCCC(=O)NNC(=O)c2ccccc2O)cc1,-1.4,-119.9,3.7,-1.0,120.0*
CC(C)Nc1ccc(Nc2ccnc3cc4ccccc4cc23)cc1,8.6,-77.1,1.7,11.3,77.1*
CCOC(=O)N1CCC(N2C(=O)c3ccc(C(=O)Nc4ccc(OC)cc4)cc3C2=O)CC1,-2.0,-16.2,-1.6,-10.9,16.2
CSc1ccccc1NC(=O)CN(C)CC(=O)Nc1ccc(S(=O)(=O)N2CCCC2)cc1,0.5,7.2,48.5*,-4.8,-7.2
Nc1nc(-c2ccccc2)c(N=Nc2cccc3ccccc23)s1,0.1,-133.8,-13.3,12.4,133.8*
O=C(CSc1nnc(NC(=O)c2c(F)cccc2F)s1)NCc1ccc(F)cc1,-3.2,-3.6,0.2,2.8,3.6
Cc1ccc(NC(=S)N2CCSC2c2cccs2)cc1 (stereo not given),-1.3,-34.4,3.1,-4.8,34.4
CCOC(=O)c1[nH]ncc1CN1CCN(Cc2ccc(C)cc2)C(CCO)C1 (stereo not given),-0.7,-1.5,-3.0,-5.5,1.5
N#CC(C#N)=Cc1c(N2CCN(c3ccccc3)CC2)nc2ccccn2c1=O,-1.1,-20.0,47.9*,0.7,20.0
COc1cc(/C=C/c2ccc3cccc([N+](=O)[O-])c3n2)ccc1OCC#N,-1.4,-62.7,-3.9,-5.2,62.7
SMILES,CAL PDZ FP-1,SR-BI DiI-HDL act,CAL PDZ FP-2,ATG4B inh,SR-BI HDL uptake
COc1ccc(NC(=O)N2CCN(C(=O)C(Cc3ccc(F)cc3)NC(C)=O)CC2)cc1 (stereo not given),0.6,-11.0,-1.3,5.1,11.0
COc1cccc(-c2nn(-c3ccc(C)cc3)cc2C(=O)N(C)CC(=O)Nc2cccc(F)c2)c1,0.0,-1.7,47.3*,-16.4,1.7
COc1ccccc1-c1oc2ccccc2c1-c1ccc2cc[nH]c2c1,-0.3,-80.0,-1.5,33.8,80.0*
CC1(C)CC(NC(=O)c2c(N)no[n+]2[O-])CC(C)(C)N1,15.7,33.0,-6.1,3.6,-33.0
CC(C)(C)C1CCc2c(sc(NC(=O)C3CCCO3)c2C(N)=O)C1 (stereo not given),0.5,-78.4,10.2,-9.9,78.4*
CCOC(=O)CSc1nnc(-c2ccoc2C)n1-c1ccc(C)cc1,0.5,18.4,45.4*,-10.9,-18.4
O=C1C=C(Nc2ccccc2C(=O)O)c2ccccc2C1=O,2.3,42.7,76.4*,38.0,-42.7
C[C@H](O)[C@@H]1C(=O)N2CCc3ccc(N4CCOCC4)cc3[C@@H]2C[C@@H]1N(C)C(=O)Nc1ccccc1,-2.5,-7.9,-0.5,11.6,7.9
CCOc1ccc2oc(C(=O)N(C)CC(=O)Nc3ccc(OCC)c(OCC)c3)c(C)c2c1,0.1,-82.5,-3.7,3.7,82.5*
COc1ccc(NCCC(O)c2ccc(Cl)cc2)cc1 (stereo not given),.,-18.6,35.0*,-2.4,18.6
COc1ccc(C(=O)Nc2cccc(NC(=O)c3ccc(OC)c(OC)c3)n2)cc1OC,-5.1,-81.4,-7.1,-10.6,81.4*
CCn1c(N)c(C(=O)NCc2cccnc2)sc1=S,-2.5,-1.8,2.7,13.4,1.8
O=C(CNC(=O)C1CCCCC1)Nc1ccccc1,-1.7,2.9,-2.1,5.4,-2.9
CCS(=O)(=O)N1CCC(c2nc3ccccc3[nH]2)CC1,-0.1,-4.7,.,-5.2,4.7
CCC(=O)N1CCN(c2ccc(Cl)cc2NC(=O)c2ccc([N+](=O)[O-])o2)CC1,-1.6,-49.2,-4.9,4.5,49.2
O=C(N/N=C/c1cc([N+](=O)[O-])ccc1O)c1ccc(COc2ccc3c(c2)CCC3)o1,-3.1,-136.4,-3.0,-0.2,136.3*
CC1=C(C(=O)Nc2cc(C(=O)NCCCOC(C)C)ccc2C)SCCO1,-1.6,-33.1,-1.8,2.2,33.1
Cc1cc(C)n(Cc2ccccc2Cl)n1,.,1.8,41.2*,-3.2,-1.8
O=C1C(=Cc2ccc(Br)o2)C(=O)c2ccccc21,-1.1,11.6,0.0,69.1*,-11.6
CCOC(=O)C1=C(O)/C(=C\c2ccc(O)c(OCC)c2)N=C1C,-0.2,-22.2,62.7*,-5.6,22.2

# Assay outcomes (PubChem BioAssay)
